# From PubChem
# A selection: hits, their analogues and other compounds. The true share with any hit is near 3%.
# SENP8 block-1: blocks human SENP8 cleavage of Nedd8 substrate; inhibition, % at 20 µM; Q96LD8; 360,000 compounds, 0.64% hits; recombinant SENP8, Nedd8 substrate fluorescence; AID 602440; in the data active = inhibition mostly above about 40%, no sharp cut-off; inactive = mostly below about 27%
# Target sequence (Q96LD8 whole entry, looked up): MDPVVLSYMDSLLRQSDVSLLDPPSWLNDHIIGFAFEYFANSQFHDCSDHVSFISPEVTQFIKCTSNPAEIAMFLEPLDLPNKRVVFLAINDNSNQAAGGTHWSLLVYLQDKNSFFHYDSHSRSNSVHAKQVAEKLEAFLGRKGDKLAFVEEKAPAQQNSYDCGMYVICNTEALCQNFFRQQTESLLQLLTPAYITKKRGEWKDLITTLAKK
# SENP8 block-2: inhibitors of human SENP8 protease. purified SENP8, Z-RLRGG-aminoluciferin cleavage, luminescence. inhibition, % at 10 µM. 330,000 compounds, 1.2% hits; in the data active = inhibition above about 50%
# UBC13 inh: inhibitors of human UBC13 polyubiquitin chain formation; 330,000 compounds, 0.47% hits; P61088; TR-FRET; AID 485273; inhibition, % at 20 µM; in the data active = inhibition above about 45%, passing the limit was not always enough
# Target sequence (P61088 whole entry, looked up): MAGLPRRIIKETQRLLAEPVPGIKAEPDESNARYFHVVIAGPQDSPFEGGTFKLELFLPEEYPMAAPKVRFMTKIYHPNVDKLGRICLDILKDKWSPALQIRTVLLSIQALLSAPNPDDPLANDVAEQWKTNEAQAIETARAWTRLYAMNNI
# Apaf-1 inh: human Apaf-1 inhibition; reconstituted apoptosome caspase-3 activity, DEVD-Rh110 fluorescence; inhibition, % at 20 µM; 330,000 compounds, 0.71% hits; active = inhibition of at least 40% at 20 µM;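 note: plate controls were DMSO wells for no effect and DEVD-CHO caspase inhibitor wells for full effect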
#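 Medium: Hepes buffer, pH 7.5 / System: biochemical Apaf-1 apoptosome reconstitution / Measured by: Rh110 fluorescence, excitation 480 nm, emission 540 nm / Times: compound with Apaf-1, dATP, procaspase-3 30 min, then 50 min reaction, room temperature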
# SENP6 inh: inhibitors of human SENP6 protease. Recombinant SENP6 catalytic domain, aminoluciferin luminescence. inhibition, % at 10 µM. 330,000 compounds, 1.8% hits. AID 2599;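 active = inhibition above about 50% at the single tested dose, limit read from the data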;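 note: plate controls were DMSO wells with enzyme for no effect and DMSO wells lacking enzyme for full effect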
# SENP7 inh: inhibitors of human SENP7 protease; AID 434973; Q9BQF6; inhibition, % at 5 µM; 330,000 compounds, 1.5% hits; recombinant SENP7, Z-RLRGG-aminoluciferin luminescence, 40 min;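 active = inhibition above about 50% at the single test dose, limit read from the data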;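 note: plate controls were DMSO with enzyme for no effect and no enzyme buffer wells for full effect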
# SENP8 conf: human SENP8 inhibition, confirmed; shares compounds with SENP7 inh; Recombinant SENP8, Z-RLRGG-aminoluciferin luminescence, 60 min; inhibition, % at 12.5 µM; 6,200 compounds, 40% hits;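 active = mean inhibition across replicates above about 50%, limit read from the data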
# SENP6 confirm: human SENP6 inhibition, confirmed; shares compounds with SENP7 inh; recombinant SENP6, Z-RLRGG-aminoluciferin luminescence; inhibition, % at 12.5 µM; 6,200 compounds, 58% hits
# SENP7 confirm: confirmation of human SENP7 protease inhibitors. shares compounds with SENP7 inh. recombinant SENP7, Z-RLRGG-aminoluciferin luminescence, 40 min. inhibition, % at 12.5 µM. AID 488917. 6,200 compounds, 69% hits
# Casp3 select: selectivity test for SENP inhibitors: human caspase-3 inhibition | shares compounds with SENP7 inh | purified caspase-3, Z-DEVD-aminoluciferin luminescence, 60 min | inhibition, % at 12.5 µM | 6,200 compounds, 60% hits | AID 488918;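 active = mean inhibition above about 50%, limit read from the data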;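 note: plate controls were enzyme with DMSO for no effect and wells without caspase-3 for full effect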
# Target sequence (P42574 28-227 limits assumed): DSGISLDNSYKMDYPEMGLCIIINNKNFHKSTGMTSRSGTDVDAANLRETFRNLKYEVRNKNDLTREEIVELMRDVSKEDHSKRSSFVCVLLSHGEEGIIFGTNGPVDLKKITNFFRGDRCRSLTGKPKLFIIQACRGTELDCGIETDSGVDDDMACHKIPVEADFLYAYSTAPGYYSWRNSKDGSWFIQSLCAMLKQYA
# Luc interf: counter-screen for SENP inhibitors: luminescence interference | shares compounds with SENP7 inh | Pre-incubated SENP8/Z-RLRGG-aminoluciferin, luciferase luminescence interference | inhibition, % at 12.5 µM | 6,200 compounds, 39% hits | AID 488919;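 active = mean inhibition above about 50% when retested at one dose, limit read from the data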;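 note: plate controls were DMSO wells with completed reaction for no effect and substrate without enzyme for full effect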
# * marks the source's active call; other numbers are inactive results; . = not tested or not shown.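 Rule for the calls, unless noted: active = mean inhibition above about 50% in the one-dose retest (limit read from the data); inactive = the rest.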
SMILES,SENP8 block-1,SENP8 block-2,UBC13 inh,Apaf-1 inh,SENP6 inh,SENP7 inh,SENP8 conf,SENP6 confirm,SENP7 confirm,Casp3 select,Luc interf
Cc1ccc(/C(N)=N/OC(=O)c2ccc3ccccc3c2)cc1,-11,-13,-10,23,-11,49,.,.,.,.,.
COc1ccc2nc(Nc3nc4cc5c(cc4s3)OCO5)sc2c1,-307,-11,3,27,2,0,.,.,.,.,.
O=C(Nc1ccccc1)C(=O)Nc1ccc2c(c1)N(C(=O)C1CC1)CCC2,10,96*,-2,17,98*,99*,56*,100*,103*,98*,27
CCCCN1C[C@H](CSC)[C@@H](CC(=O)Nc2ccc(OC)cc2)C1=O,-1,.,.,.,.,.,.,.,.,.,.
CCOC(=O)C1(C)CCN1C(=O)c1cccc(C(F)(F)F)c1 (stereo not given),19,.,.,.,.,.,.,.,.,.,.
COc1ccc(C(=O)N/N=C/C(=O)c2ccccc2)cc1,6,58*,3,-2,80*,84*,32,72*,92*,79*,30
COC(=O)c1ccc2nc(-c3ccc(S(C)(=O)=O)cc3)cn2c1,-445,-15,6,1,-32,-3,.,.,.,.,.
COc1cc(SC)ccc1C(=O)NNC(=O)c1cc(C)oc1C,-4,94*,-9,11,98*,98*,98*,99*,103*,98*,93*
COc1ccc(CC(=O)Nc2ccccc2C(F)(F)F)cc1S(=O)(=O)N1CCOCC1,2,.,.,.,.,.,.,.,.,.,.
COc1ccc(CNC(=O)[C@@H](NC(=O)C2CCN(C(=O)[C@@H]3CCCN3C(=O)OC(C)(C)C)CC2)C(C)C)cc1,7,-18,0,-3,-17,-12,.,.,.,.,.
Cc1cc(C(F)(F)F)c(C#N)c(SCC(=O)Nc2nc3ccccc3s2)n1,19,89*,4,4,80*,91*,20,16,12,20,2
Nc1ccc(-c2nc3cc(N)ccc3o2)cc1,-469,17,2,-5,52*,41,43,34,77*,67*,52*
CC(C)Oc1ccc2c(=O)c(-c3ccccc3)coc2c1,1,61*,-3,18,68*,71*,7,25,52*,36,13
O=C(CC[C@H]1O[C@@H](n2cnc3c(NC(=O)c4ccccc4)ncnc32)[C@H](O)[C@@H]1O)NCC1CCN(Cc2ccccc2)CC1,21,.,.,.,.,.,.,.,.,.,.
COc1ccc(-c2nc(-c3cccnc3)no2)cc1,-2,67*,0,3,77*,84*,78*,78*,96*,86*,48
CCC(c1nnnn1-c1ccc2c(c1)OCCO2)N1CCN(C)CC1 (stereo not given),12,.,.,.,.,.,.,.,.,.,.
CCCc1cc(C(=O)Nc2cccc([N+](=O)[O-])c2)cs1,8,59*,2,19,87*,72*,9,73*,92*,45,56*
c1ccc(COc2ccc(CN3CCN(c4ccccn4)CC3)cc2)cc1,20,31,0,8,54*,9,59*,53*,72*,36,66*
COc1cc(C)ccc1S(=O)(=O)NC(=O)Cn1nnc(COc2ccc3c(c2)CCCC3)c1C,-6,.,.,.,.,.,.,.,.,.,.
CCOC(=O)[C@]12CCCC=C1N(Cc1ccco1)C(=O)[C@H](CC(=O)NCc1cccc(C(F)(F)F)c1)C2,12,.,.,.,.,.,.,.,.,.,.
COc1cccc(CN2CCC(C(=O)NC(C)c3cccc4ccccc34)CC2)c1 (stereo not given),12,.,.,.,.,.,.,.,.,.,.
CCOC(=O)CNC(=O)CSc1ncnc2c1cnn2-c1ccc(OC)cc1,3,68*,12,6,70*,35,10,47,32,75*,12
Brc1ccc(-c2nc(-c3ccncc3)no2)o1,21,-17,-12,9,32,4,.,.,.,.,.
COc1ccccc1NC(=S)N=Nc1c(O)[nH]c2ccc(Br)cc12,17,0,-18,-16,3,1,.,.,.,.,.
Cc1ccc(NC(=O)c2ccc3c(c2)OCO3)cc1Cl,12,40,-10,-8,69*,63*,14,50*,88*,49,10
SMILES,SENP8 block-1,SENP8 block-2,UBC13 inh,Apaf-1 inh,SENP6 inh,SENP7 inh,SENP8 conf,SENP6 confirm,SENP7 confirm,Casp3 select,Luc interf
Nc1ccc(N2CCN(c3ccc(F)cc3)CC2)cc1,18,-3,0,8,-22,0,.,.,.,.,.
CCN(CC)S(=O)(=O)c1ccc(N=Nc2c(C)[nH]n(C(N)=S)c2=O)cc1,36,17,-39,-8,54*,18,41,37,72*,56*,18
CC(C)[C@H](NC(=O)OC(C)(C)C)c1cc(C(=O)N2CCOCC2)c(N)s1,7,.,.,.,.,.,.,.,.,.,.
c1ccc2c(c1)ccc1ccccc12,31,5,12,-6,12,-1,.,.,.,.,.
CC(C)c1ccc(/C=C2\CC/C(=C\C=N\N(C)C)C2=O)cc1,2,4,-39,16,-5,9,.,.,.,.,.
O=C(CNC(=O)c1ccccc1Cl)N/N=C/c1ccc2c(c1)OCO2,4,-6,-5,6,-12,-12,.,.,.,.,.
O=C(Nc1cc(Cl)cc2c1-c1ccc(Cl)cc1C2O)C(Cl)Cl (stereo not given),25,.,.,.,.,.,.,.,.,.,.
O=C(Nc1cccc(O)c1)c1ccc(C(F)(F)F)cc1,8,67*,0,7,74*,72*,68*,70*,92*,72*,64*
